# Reference: ChEMBL document CHEMBL3853298, “Total synthesis and in vitro bioevaluation of clavaminols A, C, H & deacetyl clavaminol H as potential chemotherapeutic and antibiofilm agents” (Eur J Med Chem, 2016)
# How the values were obtained:
# Micrococcus luteus [1] = assay: Bactericidal activity against Micrococcus luteus MTCC 2470 after 24 hrs; type: functional; conditions: MTCC 2470, 24 h
# Outline: (§1)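 Broth macrodilution in Mueller Hinton broth, compound serially diluted from 150 down to 0. Overnight bacterial culture added to a final 1.5 × 10^8 CFU/mL (0.5 McFarland), 24 h at 37 °C. Suspension then subcultured onto Mueller Hinton agar for 24 h at 37 °C. MBC is the lowest concentration killing the strain. Duplicates.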
# Staphylococcus aureus [2] = assay: Antibacterial activity against Staphylococcus aureus MTCC 96 after 24 hrs by well diffusion method; type: functional; conditions: MTCC 96, 24 h
# Outline: (§2)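 Bacteria spread (0.1 mL suspension) on Mueller-Hinton agar; 6.0 mm wells loaded with compound over a 250 to 0.48 per-well dose range, methanol as negative control. Incubated 24 h at 37 °C. MIC taken as the lowest concentration still giving an inhibition zone. Duplicates, mean reported.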
# Bacillus subtilis [3] = assay: Bactericidal activity against Bacillus subtilis MTCC 121 after 24 hrs; type: functional; conditions: MTCC 121, 24 h; outline: as §1
# Escherichia coli = assay: Antibiofilm activity against Escherichia coli MTCC 739 incubated for 24 hrs under static condition by crystal violet staining-based assay; type: functional
# Outline: (§3)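 Strains grown overnight in tryptone soy broth with 0.5% glucose. Compound (250 to 0) mixed with inoculum at 5 × 10^5 CFU/mL in polystyrene microtiter plates. Non-adherent cells washed off with PBS; wells stained with 0.1% crystal violet, dye solubilised in 95% ethanol, absorbance read at 540 nm. IC50 for 50% biofilm inhibition taken from dose-response curves. Triplicates, mean ± S.D.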
# Candida albicans [4] = assay: Fungicidal activity against Candida albicans MTCC 7315 after 24 hrs; type: functional; conditions: MTCC 7315, 24 h
# Outline: (§4)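 Candida grown overnight in Mueller Hinton broth. Compound serially diluted in the same broth from 150 to 0 and inoculated to a final 1.5 × 10^8 CFU/mL (0.5 McFarland), then 24 h at 37 °C. Tube contents plated onto Mueller Hinton agar for 24 h at 37 °C. MFC is the lowest concentration killing the yeast. Duplicates.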
# Candida parapsilosis = assay: Fungicidal activity against Candida parapsilosis MTCC 1744 after 24 hrs; type: functional; conditions: Lodderomyces parapsilosis, MTCC 1744, 24 h
# Outline: (§5)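 Broth dilution in Mueller Hinton broth with serial compound concentrations from […]. Overnight Candida cultures added to a final 1.5 × 10^8 CFU/mL (0.5 McFarland). Incubated 24 h at 37 °C, then 10 µL of each tube plated on Mueller Hinton agar for 24 h at 37 °C. MFC taken as the lowest concentration that kills the strain. Run in duplicate.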
# Micrococcus luteus [5] = assay: Antibacterial activity against Micrococcus luteus MTCC 2470 after 24 hrs by well diffusion method; type: functional; conditions: MTCC 2470, 24 h; outline: as §2
# Candida albicans [6] = assay: Fungicidal activity against Candida albicans MTCC 854 after 24 hrs; type: functional; conditions: MTCC 854, 24 h; outline: as §4
# Candida albicans [7] = assay: Antifungal activity against Candida albicans MTCC 3017 after 24 hrs by well diffusion method; type: functional; conditions: MTCC 3017, 24 h
# Outline: (§6)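 Candida/Issatchenkia lawns (0.1 mL suspension) on Mueller-Hinton agar; 6.0 mm bored wells receive compound across a 250 to 0.48 per-well dose range, methanol as negative control. Plates kept 24 h at 30 °C. MIC is the lowest concentration producing a visible inhibition zone. Duplicate runs, mean values.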
# Staphylococcus aureus [8] = assay: Antibiofilm activity against Staphylococcus aureus MLS16 MTCC 2940 incubated for 24 hrs under static condition by crystal violet staining-based assay; type: functional; outline: as §3
# [9] = Cytotoxicity against human SKOV3 cells assessed as cell growth inhibition by MTT assay; type: functional, cell-based; conditions: SK-OV-3
# Raoultella planticola = assay: Bactericidal activity against Klebsiella planticola MTCC 530 after 24 hrs; type: functional; conditions: MTCC 530, 24 h; outline: as §1
# Candida albicans [10] = assay: Fungicidal activity against Candida albicans MTCC 3018 after 24 hrs; type: functional; conditions: MTCC 3018, 24 h; outline: as §4
# Micrococcus luteus [11] = assay: Antibiofilm activity against Micrococcus luteus MTCC 2470 incubated for 24 hrs under static condition by crystal violet staining-based assay; type: functional; outline: as §3
# [Candida] aaseri [12] = Fungicidal activity against Candida aaseri MTCC 1962 after 24 hrs; type: functional; conditions: Yamadazyma aaseri, MTCC 1962, 24 h; outline: as §4
# [Candida] aaseri [13] = Antifungal activity against Candida aaseri MTCC 1962 after 24 hrs by well diffusion method; type: functional; conditions: Yamadazyma aaseri, MTCC 1962, 24 h; outline: as §6
# Candida albicans [14] = assay: Antifungal activity against Candida albicans MTCC 854 after 24 hrs by well diffusion method; type: functional; conditions: MTCC 854, 24 h; outline: as §6
# Candida albicans [15] = assay: Antifungal activity against Candida albicans MTCC 3018 after 24 hrs by well diffusion method; type: functional; conditions: MTCC 3018, 24 h; outline: as §6
# Pichia sporocuriosa [16] = assay: Fungicidal activity against Issatchenkia hanoiensis MTCC 4755 after 24 hrs; type: functional; conditions: MTCC 4755, 24 h; outline: as §5
# Nakaseomyces glabratus = assay: Fungicidal activity against Candida glabrata MTCC 3019 after 24 hrs; type: functional; conditions: MTCC 3019, 24 h; outline: as §4
# [17] = Antifungal activity against Candida krusei MTCC 3020 after 24 hrs by well diffusion method; type: functional; conditions: Pichia kudriavzevii; outline: as §6
# Candida albicans [18] = assay: Antifungal activity against Candida albicans MTCC 4748 after 24 hrs by well diffusion method; type: functional; conditions: MTCC 4748, 24 h; outline: as §6
# Pichia kudriavzevii = assay: Fungicidal activity against Candida krusei MTCC 3020 after 24 hrs; type: functional; conditions: MTCC 3020, 24 h; outline: as §5
# Pichia sporocuriosa [19] = assay: Antifungal activity against Issatchenkia hanoiensis MTCC 4755 after 24 hrs by well diffusion method; type: functional; conditions: MTCC 4755, 24 h; outline: as §6
# Bacillus subtilis [20] = assay: Antibiofilm activity against Bacillus subtilis MTCC 121 incubated for 24 hrs under static condition by crystal violet staining-based assay; type: functional; outline: as §3
compound,measurement,setting,value
CCCCCCCCC[C@H](O)[C@H](N)CO,MBC,Micrococcus luteus [1],7.8 µg/mL
same,MIC,Staphylococcus aureus [2],7.8 µg/mL
same,MBC,Bacillus subtilis [3],7.8 µg/mL
same,INH,Escherichia coli,4.6 µg/mL
same,MFC,Candida albicans [4],62.5 µg/mL
same,MFC,Candida parapsilosis,62.5 µg/mL
same,MIC,Micrococcus luteus [5],3.9 µg/mL
same,MFC,Candida albicans [6],15.6 µg/mL
same,MIC,Candida albicans [7],15.6 µg/mL
same,IC50,Staphylococcus aureus [8],2.1 µg/mL
same,IC50,[9],33.6 µM
same,MBC,Raoultella planticola,31.2 µg/mL
same,MFC,Candida albicans [10],15.6 µg/mL
same,IC50,Micrococcus luteus [11],2.3 µg/mL
same,MFC,[Candida] aaseri [12],31.2 µg/mL
same,MIC,[Candida] aaseri [13],15.6 µg/mL
same,MIC,Candida albicans [14],15.6 µg/mL
same,MIC,Candida albicans [15],15.6 µg/mL
same,MFC,Pichia sporocuriosa [16],31.2 µg/mL
same,MFC,Nakaseomyces glabratus,15.6 µg/mL
same,MIC,[17],7.8 µg/mL
same,MIC,Candida albicans [18],15.6 µg/mL
same,MFC,Pichia kudriavzevii,15.6 µg/mL
same,MIC,Pichia sporocuriosa [19],15.6 µg/mL
same,IC50,Bacillus subtilis [20],2.6 µg/mL
